Measurements taken from ChEMBL document CHEMBL1128437, “Derivatives of 17-phenyl-18,19,20-trinorprostaglandin F2 alpha isopropyl ester: potential antiglaucoma agents” (J Med Chem, 1995).

Experiments:
[1] = organism: Felis catus; experiment: The maximal difference in […] pupil diameter between treated and control eyes. The effect was tested in cats at a dose of 3.0 (ug/eye); type: functional
How it was run: (§1)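 Trained female cats, 2–3 kg, were dosed unilaterally with one 20 µL topical drop of drug in 0.9% NaCl/0.5% polysorbate 80, with vehicle in the contralateral eye. Horizontal pupil diameter was measured with a millimetre ruler under constant 10 lux illumination before dosing and at 1, 3, 6 and 23 h. Reported as maximal treated–control difference or as area between curves, per animal.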

[2] = organism: Felis catus; experiment: The maximal difference in Intraocular Pressure (IOP) between treated and control eyes. The effect was tested in cats at a dose of 3.0 (ug/eye); type: functional
How it was run: (§2)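 Domestic female cats, 2–3 kg, trained for IOP measurement. One eye received a topical drop (20 µL) of drug in 0.9% NaCl with 0.5% polysorbate 80; the other eye received vehicle. IOP was read by pneumatonometer under oxibuprocain local anaesthesia before dosing and at 1, 3, 6 and 23 h. The maximal treated-minus-control difference was taken. Area between curves is the treated-eye AUC minus control-eye AUC, per animal.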

[3] = organism: Felis catus; experiment: The mean area between curves for Intraocular Pressure (IOP) measured in treated and control eyes. The effect was tested in cats at a dose of 3.0 (ug/eye); type: functional; how it was run: as §2
[4] = organism: Oryctolagus cuniculus; experiment: The mean area between curves for conjunctival hyperemia between treated and control eyes. The effect was tested in rabbit at a dose of 0.5 (ug/eye)
[5] = organism: Felis catus; experiment: The mean ocular irritation in the treated eyes. An arbitrary scale of from 0 to 3 was used, 0 indicates absence of irritation and 3 complete closure of the lids. The effect was tested in cats at a dose of 3.0 (ug/eye); type: functional
How it was run: (§3)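 Ocular irritation was scored in the treated eye of trained female cats, 2–3 kg. Drug was given as one topical 20 µL drop in 0.9% NaCl with 0.5% polysorbate 80. The contralateral eye got vehicle only.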

[6] = tested on: Monkey; experiment: The mean area between curves for Intraocular Pressure (IOP) measured in treated and control eyes. The effect was tested in monkey at a dose of 3.0 (ug/eye); type: functional, Cercopithecidae
How it was run: (§4)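 Cynomolgus monkeys trained for IOP measurement were sedated with ketamine (2–3 mg/kg) for transport and seated in restraint chairs under oxibuprocain local anaesthesia. One eye received a 10 µL drop of drug in 0.9% NaCl/0.5% polysorbate 80; the fellow eye received vehicle. IOP was read by pneumatonometer calibrated for monkey eyes before dosing and at 1, 2, 4 and 6 h. Matched-pair t test, n = 6.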

[7] = organism: Felis catus; experiment: The mean area between curves for pupil diameter between treated and control eyes. The effect was tested in cats at a dose of 3.0 (ug/eye); type: functional; how it was run: as §1
[8] = tested on: Monkey; experiment: The maximal difference in Intraocular Pressure (IOP) between treated and control eyes. The effect was tested in monkey at a dose of 3.0 (ug/eye); type: functional, Cercopithecidae; how it was run: as §4
[9] = organism: Oryctolagus cuniculus; experiment: The maximal difference in conjunctival hyperemia between treated and control eyes. The effect was tested in rabbit at a dose of 0.5 (ug/eye)
[10] = organism: Felis catus; experiment: The mean area between curves for pupil diameter between treated and control eyes. The effect was tested in cats at a dose of 1.0 (ug/eye); type: functional; how it was run: as §1
[11] = organism: Felis catus; experiment: The maximal difference in […] pupil diameter between treated and control eyes. The effect was tested in cats at a dose of 1.0 (ug/eye); type: functional; how it was run: as §1
[12] = organism: Felis catus; experiment: The mean ocular irritation in the treated eyes. An arbitrary scale of from 0 to 3 was used, 0 indicates absence of irritation and 3 complete closure of the lids. The effect was tested in cats at a dose of 1.0 (ug/eye); type: functional; how it was run: as §3
[13] = organism: Felis catus; experiment: The maximal difference in Intraocular Pressure (IOP) between treated and control eyes. The effect was tested in cats at a dose of 1.0 (ug/eye); type: functional; how it was run: as §2
[14] = organism: Felis catus; experiment: 66 The maximal difference in Intraocular Pressure (IOP) between treated and control eyes. The effect was tested in cats at a dose of 3.0 (ug/eye); type: functional; how it was run: as §2
[15] = organism: Felis catus; experiment: The mean area between curves for Intraocular Pressure (IOP) measured in treated and control eyes. The effect was tested in cats at a dose of 1.0 (ug/eye); type: functional; how it was run: as §2

## CC(C)OC(=O)CCC/C=C\C[C@@H]1[C@@H](/C=C/[C@@H](O)CCc2ccc(-c3ccco3)cc2)[C@H](O)C[C@@H]1O
[1]
  Pmax: -0.6 mm
[2]
  Imax: <-5 mmHg
[3]
  I ABC: -76.1
[4]
  H ABC: -0.2
[5]
  Irritation: 0.6 arbitrary units
[6]
  I ABC: 0.5
[7]
  P ABC: -6
[8]
  Imax: 0.3 mmHg
[9]
  Hmax: -0.1

## CC(C)OC(=O)CCC/C=C\C[C@@H]1[C@@H](/C=C/[C@@H](O)CCc2ccc(-c3ccsc3)cc2)[C@H](O)C[C@@H]1O
[10]
  P ABC: -3.3
[1]
  Pmax: < -1.2 mm
[3]
  I ABC: <-66
[11]
  Pmax: -1 mm
[12]
  Irritation: 0.2 arbitrary units
[4]
  H ABC: <0.8
[5]
  Irritation: 0.6 arbitrary units
[13]
  Imax: <-4 mmHg
[14]
  Imax: -5 mmHg
[15]
  I ABC: -63.2
[7]
  P ABC: <-9.2
[9]
  Hmax: 0.3
